In ChEMBL document CHEMBL1240455, “Synthesis of 5-[alkoxy-(4-nitro-phenyl)-methyl]-uridines and study of their cytotoxic activity” (Eur J Med Chem, 2010):
Values after ≈ are worked out from the molar mass of the structure shown.

Legend:
[1] = test system: CCRF-CEM; assay: Cell cycle arrest in human CEM cells assessed as accumulation at G2/M phase using propidium iodide staining at IC50 concentration after 24 hrs by flow cytometry; format: functional
[2] = test system: CCRF-CEM; assay: Induction of mitotic arrest in human CEM cells assessed as pH3Ser10 positive cells at 5 times IC50 concentration after 24 hrs by flow cytometry; format: functional
[3] = test system: CCRF-CEM; assay: Inhibition of DNA synthesis in human CEM cells assessed as BrDU incorporation using propidium iodide staining at 5 times IC50 concentration after 24 hrs by flow cytometry; format: functional; parameters: scale not given: the % may be the effect or the level left
Method in brief: (§1)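 CEM cells exposed at 1× and 5× IC50 for 3, 6, 9 and 24 h, then pulsed with BrdU for 30 min at 37 °C. Cells fixed overnight in ice-cold 70% ethanol and DNA denatured in 2 M HCl for 30 min. Neutralised with 0.1 M sodium borate, then stained with anti-BrdU antibody, FITC secondary, and propidium iodide/RNase. Read by flow cytometry at 488 nm.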

[4] = test system: CCRF-CEM; assay: Cell cycle arrest in human CEM cells assessed as accumulation at S phase using propidium iodide staining at IC50 concentration after 24 hrs by flow cytometry; format: functional
[5] = test system: CCRF-CEM; assay: Cytotoxicity against human CEM cells after 72 hrs by MTT assay; format: functional, cell-based
Method in brief: (§2)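 Cells seeded at 2500–30,000 per well by cell type and pre-incubated 24 h at 37 °C, 5% CO2. Compounds dissolved in 10% DMSO, added as four-fold dilutions at time zero, tested in quadruplicate. Exposure 72 h at 37 °C, 5% CO2, 100% humidity. MTT then added for 1–4 h, formazan dissolved overnight at 37 °C, OD read at 540 nm. IC50 taken from dose-response curves relative to control wells.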

[6] = test system: Staphylococcus aureus; assay: Antimicrobial activity against methicillin-resistant Staphylococcus aureus after 24 hrs; format: functional
[7] = test system: Enterococcus faecalis; assay: Antimicrobial activity against Enterococcus faecalis CCM 4224 after 24 hrs; format: functional; settings: CCM 4224, 24 h
[8] = test system: K562; assay: Cytotoxicity against human paclitaxel-resistant K562 cells after 72 hrs by MTT assay; format: functional, cell-based; method in brief: as §2
[9] = test system: Staphylococcus aureus; assay: Antimicrobial activity against Staphylococcus aureus CCM 3953 after 24 hrs; format: functional; settings: CCM 3953, 24 h
[10] = test system: CCRF-CEM; assay: Cell cycle arrest in human CEM cells assessed as accumulation at G0/G1 phase using propidium iodide staining at IC50 concentration after 24 hrs by flow cytometry; format: functional
[11] = test system: CCRF-CEM; assay: Induction of mitotic arrest in human CEM cells assessed as pH3Ser10 positive cells at IC50 concentration after 24 hrs by flow cytometry; format: functional
[12] = test system: CCRF-CEM; assay: Inhibition of DNA synthesis in human CEM cells assessed as BrDU incorporation using propidium iodide staining at IC50 concentration after 24 hrs by flow cytometry; format: functional; parameters: scale not given: the % may be the effect or the level left; method in brief: as §1
[13] = test system: A549; assay: Cytotoxicity against human A549 cells after 72 hrs by MTT assay; format: functional, cell-based; method in brief: as §2
[14] = test system: CCRF-CEM; assay: Induction of apoptosis in human CEM cells using propidium iodide staining at 5 times IC50 concentration after 24 hrs by flow cytometry; format: functional
[15] = test system: Staphylococcus haemolyticus; assay: Antimicrobial activity against Staphylococcus haemolyticus after 24 hrs; format: functional
Method in brief: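 MIC taken as the lowest concentration preventing bacterial growth after 24 h incubation at 37 °C. Strains came from the Czech Collection of Microorganisms or from clinical isolates of hospital patients.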

[16] = test system: CCRF-CEM; assay: Induction of apoptosis in human CEM cells using propidium iodide staining at IC50 concentration after 24 hrs by flow cytometry; format: functional
[17] = Cytotoxicity against human CEM-DNR-B cells after 72 hrs by MTT assay; format: functional, cell-based; method in brief: as §2
[18] = test system: CCRF-CEM; assay: Inhibition of RNA synthesis in human CEM cells assessed as BrU incorporation using propidium iodide staining at IC50 concentration after 24 hrs by flow cytometry; format: functional; parameters: scale not given: the % may be the effect or the level left
Method in brief: (§3)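 RNA synthesis measured by flow cytometry of incorporated 5-bromouridine, detected with a cross-reacting anti-BrdU antibody. CEM cells exposed at 1× and 5× IC50 for 3, 6, 9 and 24 h and pulsed for 30 min at 37 °C before harvest. Fixed 15 min in 1% paraformaldehyde/0.05% NP-40 in PBS and stored at 4 °C at least overnight. Stained with primary and FITC secondary antibodies, 30 min each at room temperature.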

[19] = test system: K562; assay: Cytotoxicity against human K562 cells after 72 hrs by MTT assay; format: functional, cell-based; method in brief: as §2
[20] = test system: CCRF-CEM; assay: Inhibition of RNA synthesis in human CEM cells assessed as BrU incorporation using propidium iodide staining at 5 times IC50 concentration after 24 hrs by flow cytometry; format: functional; parameters: scale not given: the % may be the effect or the level left; method in brief: as §3
[21] = test system: CCRF-CEM; assay: Cell cycle arrest in human CEM cells assessed as accumulation at G2/M phase using propidium iodide staining at 5 times IC50 concentration after 24 hrs by flow cytometry; format: functional
Method in brief: (§4)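 CEM T-lymphoblastic leukemia cells were exposed to compound at 1× and 5× IC50 over a 24 h interval. DNA content was measured by flow cytometry with a 488 nm laser.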

[22] = test system: CCRF-CEM; assay: Cell cycle arrest in human CEM cells assessed as accumulation at S phase using propidium iodide staining at 5 times IC50 concentration after 24 hrs by flow cytometry; format: functional; method in brief: as §4
[23] = test system: CCRF-CEM; assay: Cell cycle arrest in human CEM cells assessed as accumulation at G0/G1 phase using propidium iodide staining at 5 times IC50 concentration after 24 hrs by flow cytometry; format: functional; method in brief: as §4

SMILES	Activity [1] [%]	Activity [2] [%]	Activity [3] [%]	Activity [4] [%]	IC50 ([5]; Homo sapiens, CCRF-CEM, 72 h) [µM]	IC50 ([8]; Homo sapiens, K562, 72 h) [µM]	Activity [10] [%]	Activity [11] [%]	Activity [12] [%]	IC50 ([13]; Homo sapiens, A549, 72 h) [µM]	Activity [14] [%]	Activity [16] [%]	IC50 ([17]; Homo sapiens, 72 h) [µM]	Activity [18] [%]	IC50 ([19]; Homo sapiens, K562, 72 h) [µM]	Activity [20] [%]	IC50 ([5]; ccrf-cem) [µM]	IC50 ([8]; k562) [µM]	IC50 ([13]; a549) [µM]	IC50 [17] [µM]	other results
CCCCCCCCOC(c1ccc([N+](=O)[O-])cc1)c1cn([C@@H]2O[C@H](CO)[C@@H](O)[C@H]2O)c(=O)[nH]c1=O (single isomer, unassigned; (+))	9.83	0.03	6.01	47.81	11.4	33.1	42.36	2.05	46.03	38.7	76	7	34.6	58.1	15.1	1.44	–	–	–	–	MIC [6]: 100 µM (≈ 50.8 µg/mL); MIC [7]: 200 µM (≈ 102 µg/mL); MIC [9]: 100 µM (≈ 50.8 µg/mL); MIC [15]: 200 µM (≈ 102 µg/mL)
CCCCCCOC(c1ccc([N+](=O)[O-])cc1)c1cn([C@@H]2O[C@H](CO)[C@@H](O)[C@H]2O)c(=O)[nH]c1=O (single isomer, unassigned; (-))	–	–	–	–	–	–	–	–	–	–	–	–	–	–	–	–	45.5	137	156	146	IC50 ([19]; k562): 64.5 µM
CCCCCCCCCOC(c1ccc([N+](=O)[O-])cc1)c1cn([C@@H]2O[C@H](CO)[C@@H](O)[C@H]2O)c(=O)[nH]c1=O (single isomer, unassigned; (-))	8.83	0.04	0.95	47.79	–	–	43.38	1.74	47.38	–	–	–	–	57.26	–	1.9	10	23.9	29.1	33.8	IC50 ([19]; k562): 13 µM
CCCCCCCOC(c1ccc([N+](=O)[O-])cc1)c1cn([C@@H]2O[C@H](CO)[C@@H](O)[C@H]2O)c(=O)[nH]c1=O (stereo in doubt; (+)7g)	–	–	–	–	–	42.8	–	–	–	39.8	–	–	104	–	33.6	–	12.8	–	–	–	–
CCCCCCOC(c1ccc([N+](=O)[O-])cc1)c1cn([C@@H]2O[C@H](CO)[C@@H](O)[C@H]2O)c(=O)[nH]c1=O (stereo in doubt; (+)-7f)	–	–	–	–	39.8	141	–	–	–	121	–	–	131	–	58.4	–	–	–	–	–	–
CCCCCCCCCOC(c1ccc([N+](=O)[O-])cc1)c1cn([C@@H]2O[C@H](CO)[C@@H](O)[C@H]2O)c(=O)[nH]c1=O (stereo in doubt; (+)-7i)	11.25	0.25	2.95	47.81	7.9	14.6	40.95	1.66	52.17	23.1	83	4	32.3	60.22	10.9	0.8	–	–	–	–	MIC [6]: 50 µM (≈ 26.1 µg/mL); MIC [7]: 50 µM (≈ 26.1 µg/mL); MIC [9]: 50 µM (≈ 26.1 µg/mL); MIC [15]: 100 µM (≈ 52.2 µg/mL)
CCCCCCCOC(c1ccc([N+](=O)[O-])cc1)c1cn([C@@H]2O[C@H](CO)[C@@H](O)[C@H]2O)c(=O)[nH]c1=O (stereo in doubt; (-)-8g)	–	–	–	–	–	–	–	–	–	–	–	–	–	–	–	–	29	52.3	69.9	95.6	IC50 ([19]; k562): 36.7 µM
CCCCCCCCOC(c1ccc([N+](=O)[O-])cc1)c1cn([C@@H]2O[C@H](CO)[C@@H](O)[C@H]2O)c(=O)[nH]c1=O (stereo in doubt; (-)-8h)	11.33	0.01	6.67	48.56	–	–	40.02	1.68	48.73	–	71	5	–	56.18	–	1.61	16.9	34.4	39.7	36.6	IC50 ([19]; k562): 24.7 µM
Nc1nc(F)nc2c1ncn2[C@@H]1O[C@H](CO)[C@@H](O)[C@@H]1O [FLUDARABINE]	19.5	0.01	10.37	40.84	19.5	0.26	39.66	0.28	14.12	47.4	74.84	62.1	1.01	7.62	267	8.92	–	–	–	–	Activity [21]: 4.95%; Activity [22]: 52.94%; Activity [23]: 42.11%
Nc1nc2[nH]cnc2c(=S)[nH]1 [THIOGUANINE]	7.19	0.43	19.82	49.39	2.98	3.9	43.42	1.21	35.32	2.82	18.69	11.27	9.47	45.84	1.54	48.93	–	–	–	–	Activity [21]: 9.95%; Activity [22]: 46.47%; Activity [23]: 43.58%
